Only a selection was taken, and hits are over-represented in it overall.
XiGFP reactiv: X-chromosome reactivation activator | XiGFP mouse fibroblasts, % GFP-positive cells imaging, 3 d; cells co-treated with 5-aza-dC sensitizer; scaled so ellipticine positive control = 100% | 0.055% of 360,000 active | activation, % at 7.58 µM | AID 743238;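 active = mean normalized replicate activation at least 10% and every replicate at or above 10%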
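Material: XiGFP fibroblasts, SV40-immortalized. Buffer or medium: DMEM plus 5-aza-dC sensitizer. Compound: single concentration per compound, delivered by pin transfer. Times: 3 days compound exposure. Controls: ellipticine 6 µM.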
E-sel inducer: induces E-selectin expression in human endothelial cells | P16581 | HUVEC E-selectin immunofluorescence imaging; normalized: neutral wells 0, TNF-alpha wells 100 | activation, % at 7.58 µM | 0.37% of 260,000 active | AID 686992;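 active = mean E-selectin-positive cell signal at least 10% of the positive control, reached in at least 60% of replicates, without over 20% cell loss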
Target sequence (P16581 whole entry, looked up): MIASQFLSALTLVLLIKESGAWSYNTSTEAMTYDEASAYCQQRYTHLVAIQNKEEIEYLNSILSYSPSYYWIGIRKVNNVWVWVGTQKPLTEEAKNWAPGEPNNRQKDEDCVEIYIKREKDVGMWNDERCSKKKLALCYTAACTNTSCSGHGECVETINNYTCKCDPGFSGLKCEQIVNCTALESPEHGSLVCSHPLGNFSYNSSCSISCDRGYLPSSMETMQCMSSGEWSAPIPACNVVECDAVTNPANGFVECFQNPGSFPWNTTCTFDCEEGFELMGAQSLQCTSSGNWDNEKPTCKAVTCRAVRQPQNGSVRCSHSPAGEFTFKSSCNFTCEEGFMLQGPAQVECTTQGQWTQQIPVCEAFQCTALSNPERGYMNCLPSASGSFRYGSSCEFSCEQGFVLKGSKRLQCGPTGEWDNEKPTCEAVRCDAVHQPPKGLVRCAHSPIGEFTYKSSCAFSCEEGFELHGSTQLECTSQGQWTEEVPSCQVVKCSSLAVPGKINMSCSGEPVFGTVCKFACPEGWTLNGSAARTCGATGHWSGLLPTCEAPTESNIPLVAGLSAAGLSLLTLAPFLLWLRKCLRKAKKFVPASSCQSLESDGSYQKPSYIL
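Test system: HUVEC | Signal: Immunofluorescence imaging | Read-out: Percent E-selectin-positive cells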
Hits are given with their value; 0 = inactive; - = no result given; ! = a repeat was not active.

SMILES	XiGFP reactiv	E-sel inducer
CC1=CC(=O)c2ccccc2C1=O	0	0
COC(CN(C)C(=O)c1ccc(CS(=O)(=O)c2ccccc2C)o1)OC	0	49
Cc1ccc2c(c1)S/C(=C\c1cccc[n+]1C)N2CCO	0	0
C[C@H]1CN([C@@H](C)CO)C(=O)c2cc(NC(=O)Cn3cnnn3)ccc2O[C@@H]1CN(C)S(=O)(=O)c1ccccc1	0	0
CCOC(=O)C1=c2/c(=C/c3ccncc3)c(N)c(C(=O)OC)n2C(=O)C(c2ccncc2)S1 (stereo not drawn)	116	0
CCC(=O)N(C)C[C@@H]1Oc2ncc(-c3ccc(C(=O)N(C)C)cc3)cc2C(=O)N([C@H](C)CO)C[C@H]1C	0	0
Cc1cccc(NC(=O)NNS(=O)(=O)c2ccc(F)cc2)c1	0	0
C[C@H]1CN([C@@H](C)CO)C(=O)c2cc(C#CC3CC3)cnc2O[C@H]1CN(C)C(=O)CC1CC1	0	0
COc1cc(Cl)c(CC(=O)c2c[nH]c3ccccc23)cc1OC	0	0
Cc1noc(C)c1S(=O)(=O)N(C)C[C@H]1Oc2ccc(NS(C)(=O)=O)cc2C(=O)N([C@H](C)CO)C[C@@H]1C	0	-
CC(C)NC(=O)Nc1ccc2c(c1)CC(=O)N([C@H](C)CO)C[C@H](C)[C@@H](CN(C)Cc1ccc(Oc3ccccc3)cc1)O2	0	37
CC1=NC(C)(C)Cc2c(C)cccc21	0	72
CC(C)NC(=O)N(C)C[C@@H]1Oc2ccc(NC(=O)CCCN(C)C)cc2C(=O)N([C@@H](C)CO)C[C@H]1C	0	242
CCNC(=O)/C=C/c1ccccc1[N+](=O)[O-]	0	31
C[C@@H]1CN([C@@H](C)CO)C(=O)Cc2cc(NC(=O)c3ccncc3)ccc2O[C@@H]1CN(C)S(=O)(=O)c1cn(C)cn1	0	321
O=C(C[C@H]1C[C@H]2c3cc(NC(=O)NC4CCCC4)ccc3O[C@H]2[C@@H](CO)O1)NCc1cccc(F)c1	0	-
COc1ccc(NC(=O)N(C)C[C@H]2Oc3ccc(NC(=O)c4ccncc4)cc3CC(=O)N([C@H](C)CO)C[C@H]2C)cc1	0	42
C[C@@H]1CN([C@@H](C)CO)C(=O)c2cc(NC(=O)CCN3CCOCC3)ccc2O[C@H]1CN(C)Cc1ccc(-c2ccccc2)cc1	0	0
COc1ccc(S(=O)(=O)Nc2ccc3c(c2)C(=O)N([C@@H](C)CO)C[C@@H](C)[C@H](CN(C)C(=O)Nc2cccc4ccccc24)O3)cc1	0	0
C[C@@H]1CN([C@@H](C)CO)C(=O)Cc2cc(NC(=O)Nc3ccc(C(F)(F)F)cc3)ccc2O[C@H]1CN(C)Cc1ccc(Oc2ccccc2)cc1	0	0
CC(=O)c1ccc(N2CCc3ccccc3C2)c([N+](=O)[O-])c1	0	70
COc1ccccc1CCNC(=O)/C(=C/c1cccnc1)NC(=O)c1ccccc1	0	52
CC(C)NC(=O)Nc1cccc2c1O[C@H](CN(C)Cc1ccc(C(F)(F)F)cc1)[C@@H](C)CN([C@@H](C)CO)C2=O	0	0
C[C@H](CO)N1C[C@H](C)[C@H](CN(C)C)Oc2ccc(NC(=O)Cc3cn(C)c4ccccc34)cc2C1=O	0	37
C[C@H](CO)N1C[C@H](C)[C@H](CN(C)S(=O)(=O)c2ccccc2)Oc2ccc(NC(=O)Nc3ccc(F)cc3)cc2CC1=O	0	41
SMILES	XiGFP reactiv	E-sel inducer
CCC(=O)N1CC2(C1)[C@@H](c1ccccc1)[C@H](CO)N2C(=O)NC(C)C	0	0
C[C@@H]1CCCCO[C@@H](CN(C)Cc2ccncc2)[C@@H](C)CN([C@@H](C)CO)C(=O)c2cc(NC(=O)C3CCCCC3)ccc2O1	0	0
Cc1ccccc1-c1ccc([C@H]2[C@H](CO)N3C(=O)CN(C(=O)c4ccc(F)cc4)C[C@@H]23)cc1	0	0
Cc1noc(C)c1S(=O)(=O)N(C)C[C@H]1Oc2ccc(NC(=O)NC(C)C)cc2CC(=O)N([C@@H](C)CO)C[C@@H]1C	0	0
Cc1onc(-c2ccccc2)c1-c1ccnn1C(=O)NC(C)C	0	-
COc1ccccc1CNC(=O)C[C@@H]1C[C@@H]2c3cc(NC(=O)Nc4ccc(C(F)(F)F)cc4)ccc3O[C@@H]2[C@@H](CO)O1	0	-
Cc1c(C#N)c(NC(=O)CCl)n(Cc2ccccc2)c1C	0	-
CC(C)NC(=O)Nc1ccc2c(c1)C(=O)N([C@H](C)CO)C[C@@H](C)[C@H](CN(C)CC1CC1)OCCCC[C@@H](C)O2	0	0
O=C(C[C@@H]1CC[C@H](NC(=O)Nc2ccc(F)cc2)[C@@H](CO)O1)NCCN1CCCC1	0	0
Cc1noc(C)c1S(=O)(=O)Nc1ccc2c(c1)C(=O)N([C@H](C)CO)C[C@@H](C)[C@H](CN(C)C)O2	0	0
CC(C)(C=O)C1=CC(=O)c2ccccc2C1=O	17.6	0
COC(=O)C(C(=O)OC)c1ccccc1NS(=O)(=O)c1ccc(C)cc1	-	0
O=C(NCc1ccc(F)cc1)c1cc(C2CCCCN2C(=O)CCCc2ccccc2)on1 (stereo not drawn)	0	83
Cc1noc(C)c1NC(=O)N[C@H]1CC[C@H](CCNC(=O)C2CCCCC2)O[C@@H]1CO	0	0
Cc1ccc2c(c1)c1c(n2CC(O)Cn2c(C)nc3ccccc32)CCCC1 (stereo not drawn)	0	69
C[C@H](NC(=O)C[C@@H]1C[C@H]2c3cc(NC(=O)CN(C)C)ccc3O[C@H]2[C@H](CO)O1)c1ccccc1	0	0
C[C@@H]1CN([C@H](C)CO)C(=O)Cc2cc(NC(=O)Nc3ccc(C(F)(F)F)cc3)ccc2O[C@H]1CN(C)Cc1ccc(Oc2ccccc2)cc1	0	446
Cc1c(C#N)c(NC(=O)CCl)n(Cc2ccc(F)cc2)c1C	0	41.7
N#CC1=CN(Cc2ccccc2)C=C(/C=N/Nc2ccccc2)C1	0	0
O=C(C[C@@H]1CC[C@@H]2[C@H](COC[C@H](O)CN2Cc2ccccc2)O1)N[C@H]1CCN(Cc2ccccc2)C1	0	0
CC(C)NC(=O)Nc1ccc2c(c1)CC(=O)N([C@@H](C)CO)C[C@H](C)[C@H](CN(C)Cc1ccc(Oc3ccccc3)cc1)O2	0	0
C[C@@H]1CN([C@@H](C)CO)C(=O)c2cccc(NC(=O)C3CC3)c2O[C@@H]1CN(C)CC1CC1	0	0
C[C@@H]1CCCCO[C@H](CN(C)C(=O)Nc2ccccc2)[C@@H](C)CN([C@@H](C)CO)C(=O)c2cc(NC(=O)c3ccncc3)ccc2O1	0	-
CC(C)NC(=O)Nc1cccc2c1O[C@H](CN(C)Cc1ccncc1)[C@@H](C)CN([C@H](C)CO)C2=O	0	80.6
N#CC(C#N)=C1C=CC=CN1/C(=C\c1ccco1)C(=O)c1ccc(Cl)cc1	0	-

Screening data as filed in PubChem.
